We go through 56 molecules from ChEMBL document CHEMBL4038333, “Nonacidic Farnesoid X Receptor Modulators” (J Med Chem, 2017).

Active and inactive are the calls of the source. No cut-off for these calls is given here.

The target of one data set is T1, Bile acid receptor (Homo sapiens, UniProt Q96RI1).
T1 sequence (Q96RI1 whole entry): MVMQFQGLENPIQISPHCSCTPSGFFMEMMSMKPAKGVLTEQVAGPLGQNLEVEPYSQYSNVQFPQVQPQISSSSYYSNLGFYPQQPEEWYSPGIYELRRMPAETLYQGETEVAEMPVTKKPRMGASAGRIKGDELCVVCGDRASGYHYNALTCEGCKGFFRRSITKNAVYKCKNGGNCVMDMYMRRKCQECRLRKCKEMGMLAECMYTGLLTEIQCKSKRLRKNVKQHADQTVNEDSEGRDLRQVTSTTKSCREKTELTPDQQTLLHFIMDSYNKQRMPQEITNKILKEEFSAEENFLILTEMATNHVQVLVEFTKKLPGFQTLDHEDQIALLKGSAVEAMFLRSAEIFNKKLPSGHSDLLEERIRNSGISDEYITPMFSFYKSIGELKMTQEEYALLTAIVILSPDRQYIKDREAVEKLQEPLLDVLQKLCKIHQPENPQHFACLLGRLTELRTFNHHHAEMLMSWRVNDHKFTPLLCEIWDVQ
Briefly: Transactivation of human FXR expressed in human HeLa cells co-expressing BSEP after 24 hrs by dual-glo luciferase reporter gene assay. Format: cell-based. The essentials:
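Full-length reporter system with constitutive expression of hFXR and hRXR. A constitutive Renilla luciferase served for normalization and as a toxicity control. Maximum relative activation was expressed against a reference FXR agonist at 3 µM, set as 100%.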

Data set [1] has as its target T2, Bile acid receptor (Homo sapiens) (UniProt Q96RI1).
T2 sequence (whole entry): T1 sequence (Q96RI1 whole entry)
Briefly: Transactivation of human FXR expressed in human HeLa cells co-expressing BSEP at 3 uM after 24 hrs by dual-glo luciferase reporter gene assay relative to GW4064. The format is cell-based. The method in brief:
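Full-length FXR reporter gene assay with constitutively expressed hFXR and hRXR, plus renilla luciferase for normalization and toxicity control. Maximum relative activation is expressed against the reference agonist at 3 µM, set as 100%.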

Another data set is filed under the species Rattus norvegicus. Briefly: Displacement of [3H]Ro15-4513 from GABAa receptor in Sprague-Dawley rat cerebral cortical membranes up to 10 uM after 1 hr by scintillation counting.
Data set [2] can be described thus: Lipophilicity, logD of compound at pH 7.4 by LC-MS analysis. Format: physicochemical. The settings on record: buffer.
The subject of another data set is HepG2. Description: Cytotoxicity against human HepG2 cells at 50 uM after 48 hrs by WST-1 assay. As to conditions: hepg2, 48 h. The format is cell-based. The essentials: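 HepG2 hepatocarcinoma cells were tested for viability by WST-1 (water-soluble tetrazolium) assay, with concentrations up to 100 µM.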

`Cc1ccc2nc(-c3ccncc3)c(NCc3ccccc3)n2c1`: the EC50 on Bile acid receptor (read-out: EC50) is 2000 nM. Moreover, in data set [1], the max activation came to 15%.
`Cc1ccc2nc(-c3ccco3)c(NCc3ccccc3)n2c1`: at Bile acid receptor (read-out: EC50), the EC50 was determined as 560 nM. This molecule returned a max activation in data set [1] of 17%.
For `Cc1ccc2nc(-c3ccc(Cl)cn3)c(NCc3ccccc3)n2c1`, the EC50 at Bile acid receptor (read-out: EC50) was found to be 7.4 nM. In addition, in data set [1], the max activation amounted to 46%.
Regarding `Cc1ccc2nc(-c3ccccc3Cl)c(NCc3ccccc3)n2c1`, at Bile acid receptor (hela), the EC50 result is given as “Not Active”. For the same molecule, the max activation entry in data set [1] was “inactive”.
As for `Cc1ccc2nc(-c3cccc(Cl)c3)c(NCc3ccccc3)n2c1`, the EC50 at Bile acid receptor (read-out: EC50) was 16 nM. Besides, the max activation in data set [1] amounted to 20%.
As to `c1ccc(CNc2c(-c3cccs3)nc3cnccn23)cc1`, the EC50 result at Bile acid receptor (hela) is listed as “Not Active”. In addition, in data set [1], the max activation result was “inactive”.
As for `Cc1ccc2nc(-c3ccccn3)c(NCc3ccccc3)n2c1`, in data set [1], the max activation was found to be 19%. Moreover, the inhibition result in the data set filed under Rattus norvegicus was “inactive”.
Take `Cc1ccc2nc(-c3cccs3)c(NCCc3ccccc3)n2c1`: at Bile acid receptor (read-out: EC50), the EC50 was 1000 nM. In data set [1], this molecule had a max activation of 12%.
Regarding `O=C(O)c1ccn2c(NCc3ccccc3)c(-c3cccs3)nc2c1`, the EC50 entry on Bile acid receptor (hela) was “Not Active”. Besides, in data set [1], the max activation result was “inactive”.
For `Cc1ccc2nc(-c3nc(C)cs3)c(NCc3ccccc3)n2c1`, the EC50 at Bile acid receptor (read-out: EC50) was found to be 220 nM. The molecule further displayed a max activation in data set [1] of 19%.
For the molecule `Cc1ccc2nc(-c3cccs3)c(N[C@H](C)c3ccccc3)n2c1`, the EC50 at Bile acid receptor (read-out: EC50) was determined as 3200 nM. Also, in data set [1], the max activation amounted to 14%.
Regarding `c1ccc(CNc2c(-c3cccs3)nc3ccccn23)cc1`, on Bile acid receptor (read-out: EC50), the EC50 amounted to 4000 nM. This molecule also returned a max activation in data set [1] of 14%.
On the same counts, the results for `CCc1ccn2c(NCc3ccccc3)c(-c3cccs3)nc2c1` are 1200 nM and 16%.
On the same counts, the results for `Cc1ccc2nc(-c3ccsc3)c(NCc3ccccc3)n2c1` are 830 nM and 17%.
With `Cc1ccc2nc(-c3ccccc3)c(NCc3ccccc3)n2c1`, the EC50 at Bile acid receptor (read-out: EC50) is 280 nM. Besides, the max activation in data set [1] stood at 16%.
As to `Cc1ccc2nc(-c3ccc(Cl)cc3)c(NCc3ccccc3)n2c1`, the EC50 at Bile acid receptor (read-out: EC50) was determined as 240 nM. This molecule had a max activation in data set [1] of 14%.
On the same counts, the results for `Cc1ccc2nc(-c3ccc(F)cc3)c(NCc3ccccc3)n2c1` are 170 nM and 21%.
For `Cc1ccc2nc(-c3ccc4c(c3)OCCO4)c(NCc3ccccc3)n2c1` the same measures were 170 nM and 15%.
For `Cc1ccc2nc(-c3cccs3)c(NCCCc3ccccc3)n2c1` the same measures were 230 nM and 18%.
On to `C[C@H](CCC(=O)O)[C@H]1CC[C@H]2[C@@H]3[C@H](O)C[C@@H]4C[C@H](O)CC[C@]4(C)[C@H]3CC[C@]12C` [CHENODIOL], for which the logD in data set [2] came out at 0.53.
With `Cc1ccc2nc(-c3ccc(Cl)c(Cl)c3)c(NCc3ccccc3)n2c1`, on Bile acid receptor (read-out: EC50), the EC50 came out at 24 nM. This molecule had a max activation in data set [1] of 19%.
Regarding `c1ccc(CNc2c(-c3cccs3)nc3ccc(-c4ccccc4)cn23)cc1`, the EC50 at Bile acid receptor (read-out: EC50) was found to be 200 nM. Moreover, in data set [1], the max activation is 17%.
For `Cc1cccc(-c2nc3ccc(C)cn3c2NCc2ccccc2)c1` the same measures were 180 nM and 14%.
Consider `COc1cccc(-c2nc3ccc(C)cn3c2NCc2ccccc2)c1`, for which the EC50 at Bile acid receptor (read-out: EC50) came out at 250 nM. The molecule further yielded a max activation in data set [1] of 16%.
For `FC(F)(F)c1ccc2nc(-c3cccs3)c(NCc3ccccc3)n2c1` the same measures were 460 nM and 14%.
Turning to `Cc1ccc2nc(/C=C/c3ccccc3)c(NCc3ccccc3)n2c1`, on Bile acid receptor (read-out: EC50), the EC50 was 1160 nM. Also, the max activation in data set [1] is 13%.
`Cc1ccc2nc(-c3ccccc3C)c(NCc3ccccc3)n2c1`: the EC50 on Bile acid receptor (read-out: EC50) turned out to be 260 nM. In data set [1], this molecule showed a max activation of 35%.
As to `Cc1ccc2nc(Cc3ccccc3)c(NCc3ccccc3)n2c1`, the concentration giving a half-maximal response (EC50) entry at Bile acid receptor (hela) is given as “Not Active”. For the same molecule, the max activation result in data set [1] is “inactive”.
For the molecule `CC(C)c1onc(-c2c(Cl)cccc2Cl)c1COc1ccc(/C=C/c2cccc(C(=O)O)c2)c(Cl)c1`, in data set [2] (read-out: logD), the logD was 1.01. For the same molecule, the Activity result with HepG2 is “Toxic”.
With `Clc1ccc2nc(-c3cccs3)c(NCc3ccccc3)n2c1`, the EC50 at Bile acid receptor (read-out: EC50) was 160 nM. Also, the max activation in data set [1] was found to be 26%.
As to `Cc1ccc2nc(CCc3ccccc3)c(NCc3ccccc3)n2c1`, the EC50 at Bile acid receptor (read-out: EC50) worked out at 310 nM. The molecule further came in with a max activation in data set [1] of 12%.
On the same counts, the results for `COc1ccc(-c2nc3ccc(C)cn3c2NCc2ccccc2)cc1OC` are 910 nM and 16%.
`Cc1ccc2nc(-c3ccc(F)c(Cl)c3)c(NCc3ccccc3)n2c1`: the EC50 on Bile acid receptor (read-out: EC50) amounted to 26 nM. The molecule also had a max activation in data set [1] of 54%.
For `Cc1ccc2nc(-c3cccs3)c(Cc3ccccc3)n2c1` the same measures were 810 nM and 12%.
`Cc1ccc2nc(-c3cccnc3)c(NCc3ccccc3)n2c1`: the EC50 on Bile acid receptor (read-out: EC50) came out at 520 nM. This molecule came in with a max activation in data set [1] of 17%.
On the same counts, the results for `Cc1ccc2nc(-c3cccs3)c(N[C@@H](C)c3ccccc3)n2c1` are 1300 nM and 12%.
Turning to `CC[C@H]1[C@@H](O)[C@@H]2[C@H](CC[C@]3(C)[C@@H]([C@H](C)CCC(=O)O)CC[C@@H]23)[C@@]2(C)CC[C@@H](O)C[C@@H]12` [OBETICHOLIC ACID], the logD in data set [2] (read-out: logD) worked out at 0.81. In addition, the Activity result in the data set on HepG2 is reported as “Toxic”.
Take `Cc1ccc2nc(C3CCCCC3)c(NCc3ccccc3)n2c1`: the EC50 result at Bile acid receptor (hela) was “Not Active”. The max activation entry in data set [1] is “inactive”.
`Cc1ccc(-c2nc3ccc(C)cn3c2NCc2ccccc2)cc1`: on Bile acid receptor (read-out: EC50), the EC50 was 130 nM. Also, in data set [1], the max activation came to 14%.
For the molecule `COc1ccc2nc(-c3cccs3)c(NCc3ccccc3)n2c1`, at Bile acid receptor (read-out: EC50), the EC50 was found to be 830 nM. Moreover, in data set [1], the max activation stood at 18%.
With `Cc1ccc2nc(-c3cc(Cl)ccn3)c(NCc3ccccc3)n2c1`, the EC50 on Bile acid receptor (read-out: EC50) was found to be 1.5 nM. The molecule also registered a max activation in data set [1] of 27%.
On the same counts, the results for `Cc1ccc2nc(-c3ccc(Br)cc3)c(NCc3ccccc3)n2c1` are 430 nM and 14%.
On the same counts, the results for `Cc1ccc2nc(-c3cccs3)c(NCCCCc3ccccc3)n2c1` are 750 nM and 17%.
On the same counts, the results for `Cc1ccc(CNc2c(-c3cccs3)nc3ccc(C)cn23)cc1` are 220 nM and 14%.
Regarding `COc1ccc(CNc2c(-c3cccs3)nc3ccc(C)cn23)cc1`, the EC50 on Bile acid receptor (read-out: EC50) is 170 nM. The max activation in data set [1] was 14%.
On the same counts, the results for `COc1ccc(-c2nc3ccc(C)cn3c2NCc2ccccc2)cc1` are 1270 nM and 16%.
For `Cc1ccc2nc(-c3ccoc3)c(NCc3ccccc3)n2c1` the same measures were 1900 nM and 16%.
As for `Cc1ccc2nc(-c3ccc(-c4ccccc4)cc3)c(NCc3ccccc3)n2c1`, at Bile acid receptor (read-out: EC50), the EC50 was 81 nM. Further, the max activation in data set [1] came out at 17%.
With `Cc1ccc2nc(-c3ccc4ccccc4c3)c(NCc3ccccc3)n2c1`, at Bile acid receptor (read-out: EC50), the EC50 worked out at 210 nM. This molecule returned a max activation in data set [1] of 18%.
With `Cc1ccc2nc(-c3cccc(Cl)n3)c(NCc3ccccc3)n2c1`, at Bile acid receptor (read-out: EC50), the EC50 was determined as 80 nM. In addition, the max activation in data set [1] was found to be 31%.
Regarding `Fc1ccc2nc(-c3cccs3)c(NCc3ccccc3)n2c1`, on Bile acid receptor (hela), the EC50 entry is “Not Active”. For the same molecule, the max activation entry in data set [1] is “inactive”.
With `Cc1ccc2nc(-c3cccs3)c(NCc3ccccc3)n2c1`, the EC50 on Bile acid receptor (read-out: EC50) is 540 nM. The molecule further had a max activation in data set [1] of 15%.
`Cc1cccc2nc(-c3cccs3)c(NCc3ccccc3)n12`: the EC50 result on Bile acid receptor (hela) is reported as “Not Active”. In data set [1], the max activation entry was “inactive”.
On to `Brc1ccc2nc(-c3cccs3)c(NCc3ccccc3)n2c1`, for which the EC50 at Bile acid receptor (read-out: EC50) is 500 nM. This molecule also showed a max activation in data set [1] of 14%.
On the same counts, the results for `Cc1ccc2nc(-c3cccn3C)c(NCc3ccccc3)n2c1` are 1100 nM and 17%.
For `Cc1ccc2nc(-c3cnccn3)c(NCc3ccccc3)n2c1`, the EC50 on Bile acid receptor (read-out: EC50) worked out at 1200 nM. In data set [1], this molecule gave a max activation of 18%.
